Test results taken from ChEMBL document CHEMBL1130136, “Novel biological response modifiers: phthalimides with tumor necrosis factor-alpha production-regulating activity” (J Med Chem, 1997).
Converted amounts (≈) assume the structure as drawn.

Assays:
HL-60 [1] = experiment: Tumor necrosis factor-alpha production in human leukemia cell line (HL-60) stimulated with 10 nM 12-O-tetradecanoylphorbol 13-acetate (TPA) at 30 uMolar.; format: functional
Method in brief: (§1)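 HL-60 cells at 5 × 10⁵/mL in RPMI1640 + 10% FBS were co-treated with 30 μM test compound and either 10 nM TPA or 50 nM OA for 16 h at 37 °C. Culture-medium TNF-α was measured by ELISA and expressed as % of inducer-alone control. Cell counts were taken at harvest. Assays were run in duplicate or triplicate (mean taken), at least three times.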

HL-60 [2] = experiment: Tumor necrosis factor-alpha production in human leukemia cell line (HL-60) stimulated with 50 nM okadaic acid (OA), at 30 uMolar.; format: functional; method in brief: as §1
HL-60 [3] = experiment: Amount of tumor necrosis factor-alpha produced in human leukemia cell line (HL-60) stimulated with 10 nM12-O-tetradecanoylphorbol 13-acetate (TPA) at 0.3 micro M, measured by ELISA.; format: functional
Method in brief: (§2)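 HL-60 cells (2.5 × 10⁵ in 0.5 mL, i.e. 5 × 10⁵/mL), growing exponentially in RPMI1640 + 10% FBS, were exposed to 10 nM TPA or 50 nM OA together with 0.3 μM test compound for 16 h at 37 °C. Secreted TNF-α was quantified by ELISA and expressed as % of inducer-alone production. Each run was done in duplicate or triplicate (mean taken) and repeated at least three times.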

WI-38 [4] = experiment: The cytotoxicity of the compounds assessed using human embryonic lung fibroblast WI-38 cells at (2.3 micro M); format: functional, cell-based
Method in brief: (§3)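 WI-38 human embryonic lung fibroblasts (5 × 10³ cells/well) in RPMI1640 + 10% FCS were exposed to graded concentrations of compound for 48 h at 37 °C. Viability was read by WST-1 with 1-methoxy PMS (2 h, 37 °C; absorbance at 450 nm). IC50 was reported in μg/mL, with the μM equivalent in parentheses.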

HL-60 [5] = experiment: Amount of tumor necrosis factor-alpha produced by human leukemia cell line (HL-60) stimulated with 50 nM okadaic acid (OA), at 0.3 uM, measured by ELISA.; format: functional; method in brief: as §2
HL-60 [6] = experiment: Amount of tumor necrosis factor-alpha produced by human leukemia cell line (HL-60) stimulated with 10 nM12-O-tetradecanoylphorbol 13-acetate (TPA) at 0.3 uM, measured by ELISA; format: functional; method in brief: as §2
HL-60 [7] = experiment: Inhibition of 50 nM okadaic acid induced tumor necrosis factor-alpha production in human leukemia cell line (HL-60) by 0.3 uM.; format: functional; method in brief: as §2
WI-38 [8] = experiment: The cytotoxicity of the compounds assessed using human embryonic lung fibroblast WI-38 cells at (87 micro M); format: functional, cell-based; method in brief: as §3
WI-38 [9] = experiment: In vitro cytotoxicity against human embryonic lung fibroblast WI-38 cells.; format: functional, cell-based; method in brief: as §3
WI-38 [10] = experiment: The cytotoxicity of the compounds assessed using human embryonic lung fibroblast WI-38 cells at (148 micro M); format: functional, cell-based; method in brief: as §3
WI-38 [11] = experiment: The cytotoxicity of the compounds assessed using human embryonic lung fibroblast WI-38 cells at (95 micro M); format: functional, cell-based; method in brief: as §3
WI-38 [12] = experiment: The cytotoxicity of the compounds assessed using human embryonic lung fibroblast WI-38 cells at (2.6 micro M).; format: functional, cell-based; method in brief: as §3
WI-38 [13] = experiment: The cytotoxicity of the compounds assessed using human embryonic lung fibroblast WI-38 cells at (8 micro M); format: functional, cell-based; method in brief: as §3

SMILES	Amount of TNF-alpha (HL-60 [1]) [%]	Amount of TNF-alpha (HL-60 [2]) [%]	Amount of TNF-alpha (HL-60 [6]) [%]	Amount of TNF-alpha (HL-60 [7]) [%]	IC50 (WI-38 [9]) [µg/mL]	other results
C/N=C1\c2ccccc2C(=O)N1c1c(C(C)C)cccc1C(C)C	134	37				
CC(C)c1cccc(C(C)C)c1N1C(=O)c2c(F)c(F)c(F)c(F)c2C1=O						Amount of TNF-alpha (HL-60 [3]): 375%; IC50 (WI-38 [4]): 0.9 µg/mL (≈ 2.37 µM); Amount of TNF-alpha (HL-60 [5]): 0%
O=C1c2c(F)c(F)c(F)c(F)c2C(=O)N1[C@@H]1CCc2ccccc21			233	43		IC50 (WI-38 [8]): 30.3 µg/mL (≈ 90.4 µM)
CC(C)c1cccc(N2C(=O)c3ccccc3C2=O)c1	158	105			> 100	
O=C1c2c(F)c(F)c(F)c(F)c2C(=O)N1[C@H]1CCc2ccccc21			392	98	> 100	
CC(C)c1cccc(C(C)C)c1N1Cc2ccccc2C1=O	214	40				IC50 (WI-38 [10]): 43.1 µg/mL (≈ 147 µM)
CC(=O)Nc1ccc([C@@H](C)N2C(=O)c3c(F)c(F)c(F)c(F)c3C2=O)cc1			220	55		
CC[C@H](c1ccccc1)N1C(=O)c2c(F)c(F)c(F)c(F)c2C1=O			111	67		
CC(C)c1cccc(C(C)C)c1N1C(=O)Cc2ccccc2C1=O	268	50			> 100	
CC(C)c1ccccc1N1C(=O)c2ccccc2C1=O	158	105			> 100	
Cc1cccc(C)c1N1C(=O)c2ccccc2C1=O	161	40			> 100	
CC[C@@H](c1ccccc1)N1C(=O)c2c(F)c(F)c(F)c(F)c2C1=O			235	87		
CCCCCc1ccccc1N1C(=O)c2ccccc2C1=O	151	35			> 100	
C[C@@H](C1CCCCC1)N1C(=O)c2c(F)c(F)c(F)c(F)c2C1=O			124	65	> 100	
CC(C)c1cccc(C(C)C)c1N1C(=O)c2ccccc2C1=S	1252	0				IC50 (WI-38 [11]): 30.8 µg/mL (≈ 95.2 µM)
CC(C)c1cccc(C(C)C)c1N1C(=O)c2ccccc2C1=O	602	21			> 100	
O=C1c2c(F)c(F)c(F)c(F)c2C(=O)N1C1Cc2ccccc2C1			104	43		IC50 (WI-38 [12]): 0.9 µg/mL (≈ 2.68 µM)
COc1ccccc1N1C(=O)c2ccccc2C1=O	95	21			> 100	
C[C@H](c1ccc(N)cc1)N1C(=O)c2c(F)c(F)c(F)c(F)c2C1=O			241	27		
CC(C)c1cccc(C(C)C)c1N1C(=O)c2cc3ccccc3cc2C1=O	144	48			> 100	
C[C@H](c1cccc2ccccc12)N1C(=O)c2c(F)c(F)c(F)c(F)c2C1=O			100	2		IC50 (WI-38 [13]): 2.8 µg/mL (≈ 7.5 µM)
C[C@H](C1CCCCC1)N1C(=O)c2c(F)c(F)c(F)c(F)c2C1=O			98	10	> 100	
O=C1c2ccccc2C(=O)N1c1ccccc1-c1ccccc1	262	40			> 100	
CC(C)c1ccc(N2C(=O)c3ccccc3C2=O)cc1	139	33			> 100	
